Laboratory results from ChEMBL document CHEMBL1255201, “A novel arylethynyltriazole acyclonucleoside inhibits proliferation of drug-resistant pancreatic cancer cells” (2010).

System: MIA PaCa-2
Experiment: Growth inhibition of human MIAPaCa2 cells after 48 hrs by MTT assay
Format: functional
Summary of the method: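 Cells seeded at 15,000/well, attached overnight, then medium replaced with fresh medium alone (control) or medium containing compound; 48 h at 37 °C, 5% CO2. Viable cells quantified by MTT colorimetric assay.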

## Nc1ccn([C@@H]2O[C@H](CO)[C@@H](O)C2(F)F)c(=O)n1 [GEMCITABINE]
  inhibition (INH): 30%
